# The source made the active and inactive calls. The rule behind the calls is not given here. Positions of bridges follow the written chain, without caps; N, C: chain ends. Non-standard residues stand in square brackets, D forms with d. Residues, ends and D or L forms follow the SMILES beside them. dNMeF = CN[C@H](Cc1ccccc1)C(=O)O
# Experiments:
# Staphylococcus aureus [1] = assay: Antibacterial activity against methicillin-resistant Staphylococcus aureus; assay type: functional
# [2] = tested on: Staphylococcus epidermidis; assay: Antibacterial activity against Staphylococcus epidermidis; assay type: functional
# Staphylococcus aureus [3] = assay: Antibacterial activity against methicillin-resistant Staphylococcus aureus after 24 hrs; assay type: functional
# Staphylococcus aureus [4] = assay: Antibacterial activity against methicillin-sensitive Staphylococcus aureus after 24 hrs; assay type: functional
# Staphylococcus aureus [5] = assay: Antibacterial activity against methicillin-sensitive Staphylococcus aureus; assay type: functional
# Staphylococcus aureus [6] = assay: Antibacterial activity against methicillin-resistant Staphylococcus aureus USA300; assay type: functional
# Staphylococcus aureus [7] = assay: Antibacterial activity against methicillin-resistant Staphylococcus aureus ATCC 700699 after 24 hrs; assay type: functional; settings: ATCC 700699, 24 h
# Staphylococcus aureus [8] = assay: Antibacterial activity against methicillin-resistant Staphylococcus aureus ATCC 33591 after 24 hrs; assay type: functional; settings: ATCC 33591, 24 h
# Staphylococcus aureus [9] = assay: Antibacterial activity against methicillin-resistant Staphylococcus aureus isolate 42412 after 24 hrs; assay type: functional; settings: isolate 42412, 24 h
# Enterococcus faecalis [10] = assay: Antibacterial activity against vancomycin-resistant Enterococcus faecalis ATCC 29212 after 24 hrs; assay type: functional; settings: ATCC 29212, 24 h
# Staphylococcus aureus [11] = assay: Antibacterial activity against methicillin-resistant Staphylococcus aureus isolate 21455 after 24 hrs; assay type: functional; settings: isolate 21455, 24 h
# Enterococcus faecalis [12] = assay: Antibacterial activity against vancomycin-resistant Enterococcus faecalis ATCC 700802 after 24 hrs; assay type: functional; settings: ATCC 700802, 24 h
# Enterococcus faecalis [13] = assay: Antibacterial activity against vancomycin-resistant Enterococcus faecalis isolate 1001 after 24 hrs; assay type: functional; settings: isolate 1001, 24 h
# Staphylococcus aureus [14] = assay: Antibacterial activity against Staphylococcus aureus 4299 after 24 hrs; assay type: functional; settings: Staphylococcus aureus, 4299, 24 h
# Bacillus cereus = assay: Antibacterial activity against Bacillus cereus ATCC 11788 after 24 hrs; assay type: functional; settings: ATCC 11788, 24 h
# Staphylococcus aureus [15] = assay: Antibacterial activity against Staphylococcus aureus ATCC 29213 after 24 hrs; assay type: functional; settings: ATCC 29213, 24 h
# Enterococcus faecalis [16] = assay: Antibacterial activity against vancomycin-resistant Enterococcus faecalis isolate 1008 after 24 hrs; assay type: functional; settings: isolate 1008, 24 h
# Enterococcus faecalis [17] = assay: Antibacterial activity against vancomycin-resistant Enterococcus faecalis isolate 1002 after 24 hrs; assay type: functional; settings: isolate 1002, 24 h
# [18] = tested on: Bacillus subtilis (Bacillus subtilis); assay: Antibacterial activity against Bacillus subtilis ATCC 6633 after 24 hrs; settings: ATCC 6633, 24 h
# [19] = tested on: Staphylococcus saprophyticus; assay: Antibacterial activity against Staphylococcus saprophyticus ATCC BAA 750 after 24 hrs; assay type: functional; settings: ATCC BAA 750, 24 h
# [20] = tested on: Staphylococcus epidermidis; assay: Antibacterial activity against Staphylococcus epidermidis 12228 after 24 hrs; assay type: functional; settings: Staphylococcus epidermidis, 12228, 24 h
# Staphylococcus aureus [21] = assay: Antibacterial activity against methicillin-resistant Staphylococcus aureus isolate 1003 after 24 hrs; assay type: functional; settings: isolate 1003, 24 h
# [22] = tested on: Staphylococcus saprophyticus; assay: Antibacterial activity against Staphylococcus saprophyticus ATCC 15305 after 24 hrs; assay type: functional; settings: ATCC 15305, 24 h
# [23] = tested on: Staphylococcus saprophyticus; assay: Antibacterial activity against Staphylococcus saprophyticus ATCC 49453 after 24 hrs; assay type: functional; settings: ATCC 49453, 24 h
# Enterococcus faecalis [24] = assay: Antibacterial activity against vancomycin-resistant Enterococcus faecalis isolate 1004 after 24 hrs; assay type: functional; settings: isolate 1004, 24 h
# [25] = tested on: Staphylococcus saprophyticus; assay: Antibacterial activity against Staphylococcus saprophyticus ATCC 49907 after 24 hrs; assay type: functional; settings: ATCC 49907, 24 h
# Staphylococcus aureus [26] = assay: Antibacterial activity against Staphylococcus aureus ATCC 29213 infected in C57BL6 mouse cornea assessed as mean corneal thickness at 0.3% administered tropically 2 times on day 1, 4 times on day 2 and 2 times on day 3 starting from 6 hrs post infection measured 24 hrs post last dose by AS-OCT method (reference value: 151.7 +/- 12.7 micrometer); assay type: functional
# How it was run: (§1)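 Mouse corneal epithelium scratched with a scalpel, then infected with 15 µl of 6×10⁶ CFU/ml S. aureus ATCC 29213. From 6 h p.i., 15 µl of PBS vehicle, 0.3% w/v peptide in PBS or 0.3% moxifloxacin was applied, 8 doses total. Outcomes were slit-lamp examination, AS-OCT corneal thickness and CFU counts of harvested corneas (mean log₁₀ CFU/tissue ± SEM).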
# Staphylococcus aureus [27] = assay: Antibacterial activity against Staphylococcus aureus ATCC 29213 infected in C57BL6 mouse cornea assessed as decrease in log bacterial load/tissue at 0.3% administered tropically 2 times on day 1, 4 times on day 2 and 2 times on day 3 starting from 6 hrs post infection measured 48 hrs post last dose; assay type: functional; how it was run: as §1
# Staphylococcus aureus [28] = assay: Antibacterial activity against Staphylococcus aureus ATCC 29213 infected in C57BL6 mouse cornea assessed as decrease in corneal infiltrates at 0.3% administered tropically 2 times on day 1, 4 times on day 2 and 2 times on day 3 starting from 6 hrs post infection measured 48 hrs post last dose by slit-lamp photography; assay type: functional; how it was run: as §1
# Staphylococcus aureus [29] = assay: Antibacterial activity against Staphylococcus aureus ATCC 29213 infected in C57BL6 mouse cornea assessed as decrease in conjunctival chemosis at 0.3% administered tropically 2 times on day 1, 4 times on day 2 and 2 times on day 3 starting from 6 hrs post infection measured 48 hrs post last dose by slit-lamp photography; assay type: functional; how it was run: as §1
# Staphylococcus aureus [30] = assay: Antibacterial activity against Staphylococcus aureus ATCC 29213 infected in C57BL6 mouse cornea assessed as mean corneal thickness at 0.3% administered tropically 2 times on day 1, 4 times on day 2 and 2 times on day 3 starting from 6 hrs post infection measured 48 hrs post last dose by AS-OCT method (reference value: 186.2 +/- 17.5 micrometer); assay type: functional; how it was run: as §1
structure (smiles),measurement,setting,value
CC[C@@H](C)[C@@H](NC(=O)[C@@H](CCC(N)=O)NC(=O)[C@H](CO)NC(=O)[C@@H](NC(=O)[C@@H](Cc1ccccc1)NC)[C@@H](C)CC)C(=O)N[C@H](C(=O)N[C@@H](CO)C(=O)N[C@H]1C(=O)N[C@@H](C)C(=O)N[C@@H](CCCCN)C(=O)N[C@@H]([C@@H](C)CC)C(=O)O[C@H]1C)[C@@H](C)CC,MIC,Staphylococcus aureus [1],1 µg/mL
same,MIC,[2],0.5 to 1 µg/mL
CC[C@@H](C)[C@@H](NC(=O)[C@@H](CCC(N)=O)NC(=O)[C@H](CO)NC(=O)[C@@H](NC(=O)[C@@H](Cc1ccccc1)NC)[C@@H](C)CC)C(=O)N[C@H](C(=O)N[C@@H](CO)C(=O)N[C@H]1C(=O)N[C@@H](C)C(=O)N[C@@H](Cc2ccccc2)C(=O)N[C@@H]([C@@H](C)CC)C(=O)O[C@H]1C)[C@@H](C)CC,MIC,Staphylococcus aureus [3],2 µg/mL
CC[C@@H](C)[C@@H](NC(=O)[C@@H](CCC(N)=O)NC(=O)[C@H](CO)NC(=O)[C@@H](NC(=O)[C@@H](Cc1ccccc1)NC)[C@@H](C)CC)C(=O)N[C@H](C(=O)N[C@@H](CO)C(=O)N[C@H]1C(=O)N[C@@H](C)C(=O)N[C@@H](C)C(=O)N[C@@H]([C@@H](C)CC)C(=O)O[C@H]1C)[C@@H](C)CC,MIC,Staphylococcus aureus [4],1 µg/mL
same,MIC,Staphylococcus aureus [3],1 to 2 µg/mL
CCC(C)[C@@H]1NC(=O)[C@H](C)NC(=O)[C@H](NC(=O)[C@H](CO)NC(=O)[C@@H](NC(=O)[C@H](NC(=O)[C@@H](CCC(N)=O)NC(=O)[C@H](CO)NC(=O)[C@@H](NC(=O)[C@@H](Cc2ccccc2)NC)[C@@H](C)CC)[C@H](C)CC)[C@@H](C)CC)[C@H](C)OC(=O)[C@H]([C@@H](C)CC)NC1=O (some centres not stated),MIC,Staphylococcus aureus [4],0.063 µg/mL
same,MIC,Staphylococcus aureus [3],0.25 µg/mL
CC[C@@H](C)[C@@H](NC(=O)[C@@H](CCC(N)=O)NC(=O)[C@H](CO)NC(=O)[C@@H](NC(=O)[C@@H](Cc1ccccc1)NC)[C@@H](C)CC)C(=O)N[C@H](C(=O)N[C@@H](CO)C(=O)N[C@H]1C(=O)N[C@@H](C)C(=O)N[C@@H](CCCCNC(=N)N)C(=O)N[C@@H]([C@@H](C)CC)C(=O)O[C@H]1C)[C@@H](C)CC,MIC,Staphylococcus aureus [5],1 µg/mL
same,MIC,[2],1 µg/mL
same,MIC,Staphylococcus aureus [6],2 µg/mL
CC[C@@H](C)[C@@H](NC(=O)[C@@H](CCC(N)=O)NC(=O)[C@H](CO)NC(=O)[C@@H](NC(=O)[C@@H](Cc1ccccc1)NC)[C@@H](C)CC)C(=O)N[C@H](C(=O)N[C@@H](CO)C(=O)N[C@H]1C(=O)N[C@@H](C)C(=O)N[C@@H](CCCNC(=N)N)C(=O)N[C@@H]([C@@H](C)CC)C(=O)O[C@H]1C)[C@@H](C)CC,MIC,Staphylococcus aureus [5],2 µg/mL
same,MIC,Staphylococcus aureus [1],2 µg/mL
CC[C@@H](C)[C@@H](NC(=O)[C@@H](CCC(N)=O)NC(=O)[C@H](CO)NC(=O)[C@@H](NC(=O)[C@@H](Cc1ccccc1)NC)[C@@H](C)CC)C(=O)N[C@H](C(=O)N[C@@H](CO)C(=O)N[C@H]1C(=O)N[C@@H](C)C(=O)N[C@@H](C(C)C)C(=O)N[C@@H]([C@@H](C)CC)C(=O)O[C@H]1C)[C@@H](C)CC,MIC,Staphylococcus aureus [4],0.25 µg/mL
same,MIC,Staphylococcus aureus [3],0.5 µg/mL
CC[C@@H](C)[C@@H](NC(=O)[C@@H](CCC(N)=O)NC(=O)[C@H](CO)NC(=O)[C@@H](NC(=O)[C@@H](Cc1ccccc1)NC)[C@@H](C)CC)C(=O)N[C@H](C(=O)N[C@@H](CO)C(=O)N[C@H]1C(=O)N[C@@H](C)C(=O)N[C@@H](CC(C)C)C(=O)N[C@@H]([C@@H](C)CC)C(=O)O[C@H]1C)[C@@H](C)CC,MIC,Staphylococcus aureus [7],0.25 µg/mL
same,MIC,Staphylococcus aureus [8],0.25 µg/mL
same,MIC,Staphylococcus aureus [9],< 0.0625 µg/mL
same,MIC,Staphylococcus aureus [4],0.063 µg/mL
same,MIC,Enterococcus faecalis [10],0.25 µg/mL
same,MIC,Staphylococcus aureus [11],< 0.0625 µg/mL
same,MIC,Staphylococcus aureus [3],0.25 µg/mL
same,MIC,Enterococcus faecalis [12],0.25 µg/mL
CC[C@@H](C)[C@@H](NC(=O)[C@@H](CCC(N)=O)NC(=O)[C@H](CO)NC(=O)[C@@H](NC(=O)[C@@H](Cc1ccccc1)NC)[C@@H](C)CC)C(=O)N[C@H](C(=O)N[C@@H](CO)C(=O)N[C@H]1C(=O)N[C@@H](CCCNC(=N)N)C(=O)N[C@@H](CC(C)C)C(=O)N[C@@H]([C@@H](C)CC)C(=O)O[C@H]1C)[C@@H](C)CC (H-[dNMeF]IS[dQ][dI]IS[dT]RLI; ester 8-C),MIC,Staphylococcus aureus [7],0.5 µg/mL
same,MIC,Enterococcus faecalis [13],0.5 µg/mL
same,MIC,Staphylococcus aureus [8],0.125 µg/mL
same,MIC,Staphylococcus aureus [9],< 0.0625 µg/mL
same,MIC,Staphylococcus aureus [14],0.25 µg/mL
same,MIC,Bacillus cereus,0.25 µg/mL
same,MIC,Staphylococcus aureus [15],0.5 µg/mL
same,MIC,Enterococcus faecalis [16],0.25 µg/mL
same,MIC,Enterococcus faecalis [17],1 µg/mL
same,MIC,[18],< 0.0625 µg/mL
same,MIC,Enterococcus faecalis [10],1 µg/mL
same,MIC,[19],< 0.0625 µg/mL
same,MIC,[20],< 0.0625 µg/mL
same,MIC,Staphylococcus aureus [11],0.25 µg/mL
same,MIC,Staphylococcus aureus [21],0.25 µg/mL
same,MIC,[22],< 0.0625 µg/mL
same,MIC,[23],< 0.0625 µg/mL
same,MIC,Enterococcus faecalis [24],0.25 µg/mL
same,MIC,[25],< 0.0625 µg/mL
same,MIC,Enterococcus faecalis [12],0.5 µg/mL
CC[C@@H](C)[C@@H](NC(=O)[C@@H](CCCNC(=N)N)NC(=O)[C@H](CO)NC(=O)[C@@H](NC(=O)[C@@H](Cc1ccccc1)NC)[C@@H](C)CC)C(=O)N[C@H](C(=O)N[C@@H](CO)C(=O)N[C@H]1C(=O)N[C@@H](CCCNC(=N)N)C(=O)N[C@@H](CC(C)C)C(=O)N[C@@H]([C@@H](C)CC)C(=O)O[C@H]1C)[C@@H](C)CC (H-[dNMeF]IS[dR][dI]IS[dT]RLI; ester 8-C),MIC,Staphylococcus aureus [7],1 µg/mL
same,MIC,Enterococcus faecalis [13],1 µg/mL
same,MIC,Staphylococcus aureus [8],1 µg/mL
same,MIC,Staphylococcus aureus [9],1 µg/mL
same,MIC,Staphylococcus aureus [14],0.5 µg/mL
same,MIC,Bacillus cereus,1 µg/mL
same,MIC,Staphylococcus aureus [15],1 µg/mL
same,MIC,Enterococcus faecalis [16],1 µg/mL
same,MIC,Enterococcus faecalis [17],1 µg/mL
same,MIC,[18],< 0.0625 µg/mL
same,MIC,Enterococcus faecalis [10],1 µg/mL
same,MIC,[19],< 0.0625 µg/mL
same,MIC,[20],< 0.0625 µg/mL
same,MIC,Staphylococcus aureus [11],1 µg/mL
same,MIC,Staphylococcus aureus [21],0.5 µg/mL
same,MIC,[22],< 0.0625 µg/mL
same,MIC,[23],< 0.0625 µg/mL
same,MIC,Enterococcus faecalis [24],1 µg/mL
same,MIC,[25],< 0.0625 µg/mL
same,MIC,Enterococcus faecalis [12],1 µg/mL
COc1c(N2C[C@@H]3CCCN[C@@H]3C2)c(F)cc2c(=O)c(C(=O)O)cn(C3CC3)c12 [MOXIFLOXACIN],Activity,Staphylococcus aureus [26],124.2 um
same,Activity,Staphylococcus aureus [27],3.7 log10CFU
same,Activity,Staphylococcus aureus [28],Active
same,Activity,Staphylococcus aureus [29],Active
same,Activity,Staphylococcus aureus [30],140.3 um
